Measured values: ChEMBL document CHEMBL4261529, “Rational design and optimization of selenophenes with basic side chains as novel potent selective estrogen receptor modulators (SERMs) for breast cancer therapy” (Medchemcomm, 2017)
Activity calls are given as the source filed them. The calls are words filed in the database; no cut-off is given here.

Columns and labels:
[1] = molecular target: T1, Estrogen receptor (Homo sapiens) (UniProt P03372); assay: Binding affinity to human ERalpha LBD expressed in Escherichia coli BL21(DE3) after 2 hrs by fluorescence tracer coumestrol based competitive fluorometric binding assay relative to 17beta-estradiol
T1 sequence (whole entry): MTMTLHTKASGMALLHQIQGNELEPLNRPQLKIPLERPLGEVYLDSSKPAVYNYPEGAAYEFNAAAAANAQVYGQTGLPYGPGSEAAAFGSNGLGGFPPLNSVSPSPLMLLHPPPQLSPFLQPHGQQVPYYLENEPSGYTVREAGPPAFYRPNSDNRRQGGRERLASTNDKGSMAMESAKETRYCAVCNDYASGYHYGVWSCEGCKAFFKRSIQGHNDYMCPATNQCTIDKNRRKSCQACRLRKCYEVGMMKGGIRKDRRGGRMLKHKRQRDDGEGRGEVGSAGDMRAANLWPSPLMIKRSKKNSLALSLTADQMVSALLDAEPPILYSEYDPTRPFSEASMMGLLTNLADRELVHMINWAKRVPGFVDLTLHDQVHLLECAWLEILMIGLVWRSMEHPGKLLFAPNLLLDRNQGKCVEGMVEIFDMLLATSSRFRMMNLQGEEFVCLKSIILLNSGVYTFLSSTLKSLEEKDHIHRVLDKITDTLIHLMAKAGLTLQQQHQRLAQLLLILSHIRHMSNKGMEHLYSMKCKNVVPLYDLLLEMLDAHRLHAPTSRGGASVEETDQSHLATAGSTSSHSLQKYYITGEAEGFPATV

Estrogen receptor beta [2] = molecular target: T2, Estrogen receptor beta (Homo sapiens, UniProt Q92731); assay: Binding affinity to human ERbeta LBD expressed in Escherichia coli BL21(DE3) after 2 hrs by fluorescence tracer coumestrol based competitive fluorometric binding assay relative to 17beta-estradiol
T2 sequence (Q92731 whole entry, the tested form may be a part): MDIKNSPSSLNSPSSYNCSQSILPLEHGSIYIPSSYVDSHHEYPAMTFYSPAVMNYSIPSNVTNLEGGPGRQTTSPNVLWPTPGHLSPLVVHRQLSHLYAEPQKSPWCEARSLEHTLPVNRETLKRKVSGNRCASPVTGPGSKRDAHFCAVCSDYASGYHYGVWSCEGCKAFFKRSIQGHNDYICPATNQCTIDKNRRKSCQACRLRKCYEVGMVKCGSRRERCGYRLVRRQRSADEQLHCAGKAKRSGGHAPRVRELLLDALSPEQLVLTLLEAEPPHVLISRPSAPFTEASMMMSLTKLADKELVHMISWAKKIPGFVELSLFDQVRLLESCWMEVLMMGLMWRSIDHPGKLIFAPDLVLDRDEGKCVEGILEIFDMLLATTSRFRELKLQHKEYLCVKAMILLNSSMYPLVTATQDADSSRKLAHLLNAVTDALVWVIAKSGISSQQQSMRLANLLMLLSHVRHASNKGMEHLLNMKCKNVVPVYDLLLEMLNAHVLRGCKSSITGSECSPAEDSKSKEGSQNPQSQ

Homo sapiens = organism: Homo sapiens; assay: Ratio of relative binding affinity for human ERalpha LBD to relative binding affinity to human ERbeta LBD
Estrogen receptor [3] = molecular target: T3, Estrogen receptor (Homo sapiens, UniProt P03372); assay: Agonist activity at ERalpha (unknown origin) expressed in HEK293T cells assessed as transcriptional activity after 24 hrs by dual luciferase reporter gene assay; type: cell-based
T3 sequence (P03372 whole entry): T1 sequence (whole entry)

Estrogen receptor [4] = molecular target: T3, Estrogen receptor; assay: Antagonist activity at ERalpha (unknown origin) expressed in HEK293T cells assessed as inhibition of 17beta-estradiol stimulated transcriptional activity after 24 hrs by dual luciferase reporter gene assay; type: cell-based
Estrogen receptor beta [5] = molecular target: T2, Estrogen receptor beta; assay: Antagonist activity at ERbeta (unknown origin) expressed in HEK293T cells assessed as inhibition of 17beta-estradiol stimulated transcriptional activity after 24 hrs by dual luciferase reporter gene assay relative to 17beta-estradiol; type: cell-based
Procedure, shortened: (§1)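 ERβ expression vector (100 ng) plus 300 ng 3×ERE-luciferase reporter, calcium phosphate transfection into HEK293T cells plated in phenol red-free DMEM with 10% FBS. Next day, treated in triplicate with increasing doses (up to 10–5 M). For antagonist mode, 10 nM estradiol was co-added. Luciferase read 24 h later.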

Estrogen receptor beta [6] = molecular target: T2, Estrogen receptor beta; assay: Antagonist activity at ERbeta (unknown origin) expressed in HEK293T cells assessed as inhibition of 17beta-estradiol stimulated transcriptional activity after 24 hrs by dual luciferase reporter gene assay; type: cell-based
Procedure, shortened: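 HEK293T cells kept in DMEM with 10% FBS, plated in phenol red-free DMEM/10% FBS. Calcium phosphate co-transfection with 300 ng 3×ERE-luciferase reporter and 100 ng ERβ expression vector. Next day, cells stimulated with 10 nM estradiol plus increasing compound doses (up to 10–5 M), in triplicate. Luciferase read after 24 h.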

MCF7 [7] = assay: Antiproliferative activity against human MCF7 cells after 72 hrs by MTT assay; type: functional, cell-based; conditions: MCF7, 72 h
Procedure, shortened: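 MCF-7 (ATCC), kept in DMEM with 10% FBS, were treated in triplicate for 72 h. IC50 is the average of at least three independent experiments ± SD.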

Estrogen receptor beta [8] = molecular target: T2, Estrogen receptor beta; assay: Agonist activity at ERbeta (unknown origin) expressed in HEK293T cells assessed as transcriptional activity after 24 hrs by dual luciferase reporter gene assay relative to 17beta-estradiol; type: cell-based; procedure, shortened: as §1
Estrogen receptor beta [9] = molecular target: T2, Estrogen receptor beta; assay: Agonist activity at ERbeta (unknown origin) expressed in HEK293T cells assessed as transcriptional activity after 24 hrs by dual luciferase reporter gene assay; type: cell-based; procedure, shortened: as §1
MCF7 [10] = assay: Antiproliferative activity against human MCF7 cells at 50 uM after 5 days in presence of 10 nM 17beta-estradiol by MTT assay; type: functional, cell-based
Procedure, shortened: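 MCF-7 cells were given 50 μM compound with or without 10 nM E2 and cultured 5 days. Viability was expressed relative to untreated cells set at 100%. Mean of three separate experiments ± range.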

Row | SMILES | RBA [1] [%] | RBA (Estrogen receptor beta [2]) [%] | Ratio (Homo sapiens) | EC50 (Estrogen receptor [3]) [nM] | IC50 (Estrogen receptor [4]) [nM] | Efficacy (Estrogen receptor beta [5]) [%] | IC50 (Estrogen receptor beta [6]) [nM] | IC50 (MCF7 [7]) [nM] | Efficacy (Estrogen receptor beta [8]) [%] | EC50 (Estrogen receptor beta [9]) [nM] | Activity (MCF7 [10])
1 | Oc1ccc(-c2cc(-c3ccc(OCCN4CCCCC4)cc3)c(-c3ccc(O)cc3)[se]2)cc1 | 4.59 | < 0.1 | > 10 | 1830 | 779 | 33.8 | 5390 | 7040 | – | – | –
2 | Oc1ccc(-c2ccc(-c3ccc(O)cc3)[se]2)cc1 | 0.61 | 2.87 | – | – | – | – | – | – | – | – | –
3 | Oc1ccc(-c2ccc(-c3ccc(OCCN4CCCCC4)cc3F)[se]2)c(F)c1 | 6.89 | 0.63 | 10.9 | 204 | – | 75.4 | 1940 | > 100000 | – | – | –
4 | Oc1ccc(-c2ccc(-c3ccc(O)cc3Cl)[se]2)c(Cl)c1 | 6.11 | 12.7 | 0.48 | – | – | – | – | – | – | – | –
5 | Oc1ccc(-c2ccc(-c3ccc(OCCN4CCCCC4)cc3Cl)[se]2)c(Cl)c1 | < 0.1 | < 0.1 | – | 911 | – | 24.9 | 2960 | > 100000 | – | – | –
6 | Oc1ccc(-c2c[se]cc2-c2ccc(O)c(F)c2)cc1F | 0.58 | 1.56 | – | – | – | – | – | – | – | – | –
7 | Cc1cc(O)ccc1-c1c[se]cc1-c1ccc(O)cc1C | 0.27 | 6.7 | – | – | – | – | – | – | – | – | –
8 | Cc1cc(O)ccc1-c1ccc(-c2ccc(OCCN3CCCCC3)cc2C)[se]1 | < 0.1 | 0.62 | < 0.1 | 2370 | 41 | 78.3 | 1240 | 25300 | – | – | –
9 | Cc1cc(O)ccc1-c1c[se]cc1-c1ccc(OCCN2CCCCC2)cc1C | 0.56 | 10.2 | 0.05 | 158 | 237 | 43.4 | 1340 | 15800 | – | – | –
10 | Cc1cc(O)ccc1-c1ccc(-c2ccc(OCCN3CCCC3)cc2C)[se]1 | 1.96 | 0.58 | 3.37 | – | 874 | 4.6 | 146 | 53800 | 72.3 | 240 | –
11 | Oc1ccc(-c2c[se]cc2-c2ccc(O)cc2)cc1 | 0.32 | 2.01 | – | – | – | – | – | – | – | – | –
12 | Cc1cc(O)ccc1-c1cc(-c2ccc(OCCN3CCCC3)cc2)c(-c2ccc(O)cc2C)[se]1 | 13.8 | 3.4 | 4.06 | – | 13 | 170 | 16 | 7050 | – | – | –
13 | Oc1ccc(-c2c[se]cc2-c2ccc(OCCN3CCCC3)cc2Cl)c(Cl)c1 | < 0.1 | 23.3 | < 0.1 | – | 769 | 68.1 | 1160 | 10900 | – | – | –
14 | Oc1ccc(-c2cc(-c3ccc(OCCN4CCCC4)cc3)c(-c3ccc(O)cc3)[se]2)cc1 | 3.14 | 16.7 | 0.18 | – | 974 | 49.2 | 475 | 4950 | – | – | inactive
15 | Oc1ccc(-c2c[se]cc2-c2ccc(OCCN3CCCC3)cc2)cc1 | 2.06 | 5.92 | 0.35 | 1000 | – | 46.7 | 102 | > 100000 | – | – | –
16 | Oc1ccc(-c2ccc(-c3ccc(OCCN4CCCC4)cc3F)[se]2)c(F)c1 | 0.76 | < 0.1 | > 10 | 136 | – | 92.1 | 1120 | > 100000 | – | – | –
17 | Cc1cc(-c2c[se]cc2-c2ccc(O)c(C)c2)ccc1O | 0.71 | 0.62 | – | – | – | – | – | – | – | – | –
18 | Cc1cc(-c2c[se]cc2-c2ccc(OCCN3CCCCC3)c(C)c2)ccc1O | < 0.1 | < 0.1 | – | 721 | – | 30.3 | 415 | > 100000 | – | – | –
19 | Oc1ccc(-c2ccc(-c3ccc(O)cc3F)[se]2)c(F)c1 | 5.9 | 24.3 | – | – | – | – | – | – | – | – | –
20 | Cc1cc(O)ccc1-c1c[se]cc1-c1ccc(OCCN2CCCC2)cc1C | 1.65 | 0.46 | 3.6 | – | 179 | 66.7 | 43 | 16600 | – | – | –
21 | Cc1cc(O)ccc1-c1ccc(-c2ccc(O)cc2C)[se]1 | 5.6 | 11.1 | – | – | – | – | – | – | – | – | –
22 | Oc1ccc(-c2ccc(-c3ccc(OCCN4CCCC4)cc3)[se]2)cc1 | 12.4 | 1.02 | 12.2 | 219 | 1210 | 83.9 | 1270 | 5770 | – | – | inactive
23 | Oc1ccc(-c2ccc(-c3ccc(OCCN4CCCC4)cc3Cl)[se]2)c(Cl)c1 | 4.59 | 23.6 | 0.19 | – | 415 | 49.4 | 299 | 7810 | – | – | –
24 | Oc1ccc(-c2c[se]cc2-c2ccc(OCCN3CCCCC3)cc2Cl)c(Cl)c1 | 5.38 | 18.4 | 0.29 | – | 413 | 37.7 | 331 | 14100 | – | – | –
25 | Cc1cc(-c2c[se]cc2-c2ccc(OCCN3CCCC3)c(C)c2)ccc1O | 2.03 | 5.92 | 0.34 | 116 | 836 | 34.1 | 5 | 12800 | 20.8 | – | –
26 | Oc1ccc(-c2c[se]cc2-c2ccc(OCCN3CCCCC3)c(F)c2)cc1F | 4.82 | 15.3 | 0.32 | – | 69 | 45 | 540 | 15600 | – | – | –
